# System: Fibroblast
# Assay: Multiplex assay against human fibroblast
# Format: toxicity, cell-based
# In short: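 Live cells carried four stains from seeding: Hoechst33342, BioTracker Green Microtubule Cytoskeleton Dye, MitoTracker Red and Annexin V Alexa Fluor 680. They were imaged on a CQ1 microscope at 37°C and 5% CO2 after compound addition. Using CellPathfinder machine-learning gating, cells were split into Hoechst high-intensity objects or normal cells, normal cells into healthy, pyknosed or fragmented nuclei, and pyknosed cells into mitotic or apoptotic; tubulin, mitochondrial-mass and membrane-permeability phenotypes are per cents of healthy-nucleus cells.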
# [1] = 12 h, 1 µM, compound concentration 1 uM, replicate 1
# [2] = 12 h, 1 µM, compound concentration 1 uM, replicate 2
# [3] = 12 h, 10 µM, compound concentration 10 uM, replicate 1
# [4] = 12 h, 10 µM, compound concentration 10 uM, replicate 2
# [5] = 24 h, 1 µM, compound concentration 1 uM, replicate 1
# [6] = 24 h, 1 µM, compound concentration 1 uM, replicate 2
# [7] = 24 h, 10 µM, compound concentration 10 uM, replicate 1
# [8] = 24 h, 10 µM, compound concentration 10 uM, replicate 2
# [9] = 48 h, 1 µM, compound concentration 1 uM, replicate 1
# [10] = 48 h, 1 µM, compound concentration 1 uM, replicate 2
# [11] = 48 h, 10 µM, compound concentration 10 uM, replicate 1
# [12] = 48 h, 10 µM, compound concentration 10 uM, replicate 2
structure (smiles),measurement,setting,value
Nc1nc(CC(=O)Nc2ccc(CCNC[C@H](O)c3ccccc3)cc2)cs1 [MIRABEGRON],Population Apoptotic (%),[1],53%
same,Population Fragmented Nuclei (%),[1],19%
same,Population Healthy Nuclei (%),[1],62%
same,Population Hoechst High Intensity Objects (%),[1],5%
same,Population Membrane Permeable-Phenotype (%),[1],0%
same,Population Mitochondria Different-Phenotype (%),[1],6%
same,Population Mitotic Cells (%),[1],46%
same,Population Normal (%),[1],94%
same,Population Pyknosed Nuclei (%),[1],18%
same,Population Tubulin-Different-Phenotype (%),[1],25%
same,Total Cell Count,[1],164
same,Population Apoptotic (%),[2],31%
same,Population Fragmented Nuclei (%),[2],27%
same,Population Healthy Nuclei (%),[2],52%
same,Population Hoechst High Intensity Objects (%),[2],4%
same,Population Membrane Permeable-Phenotype (%),[2],9%
same,Population Mitochondria Different-Phenotype (%),[2],12%
same,Population Mitotic Cells (%),[2],68%
same,Population Normal (%),[2],95%
same,Population Pyknosed Nuclei (%),[2],19%
same,Population Tubulin-Different-Phenotype (%),[2],46%
same,Total Cell Count,[2],189
same,Population Apoptotic (%),[3],46%
same,Population Fragmented Nuclei (%),[3],15%
same,Population Healthy Nuclei (%),[3],75%
same,Population Hoechst High Intensity Objects (%),[3],3%
same,Population Membrane Permeable-Phenotype (%),[3],0%
same,Population Mitochondria Different-Phenotype (%),[3],4%
same,Population Mitotic Cells (%),[3],53%
same,Population Normal (%),[3],96%
same,Population Pyknosed Nuclei (%),[3],9%
same,Population Tubulin-Different-Phenotype (%),[3],19%
same,Total Cell Count,[3],171
same,Population Apoptotic (%),[4],30%
same,Population Fragmented Nuclei (%),[4],31%
same,Population Healthy Nuclei (%),[4],41%
same,Population Hoechst High Intensity Objects (%),[4],5%
same,Population Membrane Permeable-Phenotype (%),[4],1%
same,Population Mitochondria Different-Phenotype (%),[4],3%
same,Population Mitotic Cells (%),[4],69%
same,Population Normal (%),[4],94%
same,Population Pyknosed Nuclei (%),[4],27%
same,Population Tubulin-Different-Phenotype (%),[4],45%
same,Total Cell Count,[4],137
same,Population Apoptotic (%),[5],59%
same,Population Fragmented Nuclei (%),[5],17%
same,Population Healthy Nuclei (%),[5],64%
same,Population Hoechst High Intensity Objects (%),[5],5%
same,Population Membrane Permeable-Phenotype (%),[5],1%
same,Population Mitochondria Different-Phenotype (%),[5],4%
same,Population Mitotic Cells (%),[5],40%
same,Population Normal (%),[5],94%
same,Population Pyknosed Nuclei (%),[5],18%
same,Population Tubulin-Different-Phenotype (%),[5],28%
same,Total Cell Count,[5],156
same,Population Apoptotic (%),[6],58%
same,Population Fragmented Nuclei (%),[6],27%
same,Population Healthy Nuclei (%),[6],57%
same,Population Membrane Permeable-Phenotype (%),[6],9%
same,Population Mitochondria Different-Phenotype (%),[6],7%
same,Population Mitotic Cells (%),[6],41%
same,Population Pyknosed Nuclei (%),[6],14%
same,Population Tubulin-Different-Phenotype (%),[6],45%
same,Total Cell Count,[6],179
same,Population Apoptotic (%),[7],53%
same,Population Fragmented Nuclei (%),[7],15%
same,Population Healthy Nuclei (%),[7],75%
same,Population Hoechst High Intensity Objects (%),[7],2%
same,Population Membrane Permeable-Phenotype (%),[7],0%
same,Population Mitochondria Different-Phenotype (%),[7],4%
same,Population Mitotic Cells (%),[7],46%
same,Population Normal (%),[7],97%
same,Population Pyknosed Nuclei (%),[7],8%
same,Population Tubulin-Different-Phenotype (%),[7],24%
same,Total Cell Count,[7],181
same,Population Apoptotic (%),[8],55%
same,Population Fragmented Nuclei (%),[8],29%
same,Population Healthy Nuclei (%),[8],48%
same,Population Hoechst High Intensity Objects (%),[8],4%
same,Population Membrane Permeable-Phenotype (%),[8],4%
same,Population Mitochondria Different-Phenotype (%),[8],6%
same,Population Mitotic Cells (%),[8],44%
same,Population Normal (%),[8],95%
same,Population Pyknosed Nuclei (%),[8],21%
same,Population Tubulin-Different-Phenotype (%),[8],44%
same,Total Cell Count,[8],131
same,Population Apoptotic (%),[9],76%
same,Population Fragmented Nuclei (%),[9],23%
same,Population Healthy Nuclei (%),[9],60%
same,Population Hoechst High Intensity Objects (%),[9],7%
same,Population Membrane Permeable-Phenotype (%),[9],2%
same,Population Mitochondria Different-Phenotype (%),[9],6%
same,Population Mitotic Cells (%),[9],23%
same,Population Normal (%),[9],92%
same,Population Pyknosed Nuclei (%),[9],15%
same,Population Tubulin-Different-Phenotype (%),[9],28%
same,Total Cell Count,[9],176
same,Population Apoptotic (%),[10],50%
same,Population Fragmented Nuclei (%),[10],40%
same,Population Healthy Nuclei (%),[10],52%
same,Population Hoechst High Intensity Objects (%),[10],2%
same,Population Membrane Permeable-Phenotype (%),[10],4%
same,Population Mitochondria Different-Phenotype (%),[10],10%
same,Population Mitotic Cells (%),[10],50%
same,Population Normal (%),[10],97%
same,Population Pyknosed Nuclei (%),[10],7%
same,Population Tubulin-Different-Phenotype (%),[10],32%
same,Total Cell Count,[10],195
same,Population Apoptotic (%),[11],64%
same,Population Fragmented Nuclei (%),[11],18%
same,Population Healthy Nuclei (%),[11],74%
same,Population Hoechst High Intensity Objects (%),[11],4%
same,Population Membrane Permeable-Phenotype (%),[11],0%
same,Population Mitochondria Different-Phenotype (%),[11],4%
same,Population Mitotic Cells (%),[11],35%
same,Population Normal (%),[11],95%
same,Population Pyknosed Nuclei (%),[11],7%
same,Population Tubulin-Different-Phenotype (%),[11],21%
same,Total Cell Count,[11],194
same,Population Apoptotic (%),[12],75%
same,Population Fragmented Nuclei (%),[12],39%
same,Population Healthy Nuclei (%),[12],48%
same,Population Hoechst High Intensity Objects (%),[12],3%
same,Population Membrane Permeable-Phenotype (%),[12],6%
same,Population Mitochondria Different-Phenotype (%),[12],6%
same,Population Mitotic Cells (%),[12],25%
same,Population Normal (%),[12],96%
same,Population Pyknosed Nuclei (%),[12],12%
same,Population Tubulin-Different-Phenotype (%),[12],51%
same,Total Cell Count,[12],132

# Source: ChEMBL document CHEMBL5058577, “EUbOPEN Chemogenomics Library 2 (Multiplex)” (2022)
